Bioassay records: PubChem BioAssay, several laboratories
FXIa inh 1536: inhibitors of human coagulation factor XIa | P03951 | purified FXIa, Boc-Glu-Ala-Arg-AMC fluorogenic substrate | inhibition, % at 5 µM | hit rate 0.14% among 220,000 | AID 798;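 active means inhibition of at least 40%; inactive means inhibition below 40%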;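 further: fluorescence of freed AMC excited at 355 nm; 0% = enzyme without compound and 100% = no enzyme blank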
thrombin 1536: thrombin (human) inhibition; AID 1046; alpha-thrombin, Boc-VPR-AMC fluorogenic substrate cleavage; inhibition, % at 5 µM; P00734; hit rate 0.26% among 220,000;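 active means inhibition at or above 40%; inactive means inhibition below 40%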;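 further: 0% = enzyme with no compound and 100% = wells without enzyme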
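System: human alpha-thrombin protein; Compound dosing: one concentration per compound, 5 µM, with 0.2% DMSO; Timing: reaction at room temperature; Technique: AMC fluorescence, 355/460 nm; Controls: enzyme without compound as high, wells lacking enzyme as low.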
KLK5 inh: kallikrein 5 (human) inhibition. recombinant hK5, fluorogenic AMC substrate cleavage. AID 873. Q9Y337. inhibition, % at 5 µM. hit rate 0.59% among 210,000;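 active means inhibition of 40% or more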;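 further: 0% = enzyme controls without compound and 100% = no-enzyme blanks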
FXIIa inh: blocks human coagulation factor XIIa protease activity; P00748; purified FXIIa, Boc-QGR-AMC fluorogenic substrate, 2 h; inhibition, % at 5 µM; hit rate 0.3% among 220,000; AID 800; in the data active means inhibition above about 40%;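 further: 0% = enzyme with no compound and 100% = blank without enzyme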
Target sequence (P00748 20-372 limits assumed): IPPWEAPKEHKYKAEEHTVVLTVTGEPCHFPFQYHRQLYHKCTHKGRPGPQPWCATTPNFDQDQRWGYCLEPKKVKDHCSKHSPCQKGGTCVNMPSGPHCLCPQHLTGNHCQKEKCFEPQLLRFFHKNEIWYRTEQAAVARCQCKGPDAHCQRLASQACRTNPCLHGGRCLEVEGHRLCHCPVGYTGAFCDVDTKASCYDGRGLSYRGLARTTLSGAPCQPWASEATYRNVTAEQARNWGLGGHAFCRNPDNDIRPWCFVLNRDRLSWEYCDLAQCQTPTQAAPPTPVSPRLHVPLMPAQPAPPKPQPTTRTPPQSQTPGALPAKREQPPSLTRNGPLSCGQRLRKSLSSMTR
Target sequence (P00748 373-615 limits assumed): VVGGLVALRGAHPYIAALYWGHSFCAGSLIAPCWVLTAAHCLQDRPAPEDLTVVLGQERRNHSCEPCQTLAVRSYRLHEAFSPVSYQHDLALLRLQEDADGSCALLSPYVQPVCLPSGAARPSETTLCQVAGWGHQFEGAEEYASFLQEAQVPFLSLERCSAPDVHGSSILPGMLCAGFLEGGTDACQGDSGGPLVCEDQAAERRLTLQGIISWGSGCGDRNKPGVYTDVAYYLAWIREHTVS
AHR act: activates the human aryl hydrocarbon receptor | AHR-responsive luciferase reporter cells, luminescence | activation, % at 5 µM | hit rate 2.5% among 320,000 | AID 2796; in the data active means activation above about 47%;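 further: 0% = vehicle wells and 100% = reference agonist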
STAT3 act: STAT3 signaling activation; U3A cells, IL-6 STAT3-luciferase reporter, luminescence; 100% = signal with IL-6 EC80 alone; activation (% of control), % at 5.6 µM; hit rate 0.91% among 190,000;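 active means activation above the screen-wide mean of compound activation plus 3 SD, cut at about 130% in these data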;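 further: 0% = background luminescence of wells with medium and substrate only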
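Test system: Human STAT1-deficient U3A cells with stable STAT3-luciferase reporter | Also added: Interleukin-6, 33 ng/mL | Timing: Compound pre-incubation 1 h before IL-6, then 6 h stimulation at 37 °C | Technique: Luciferase reporter luminescence | Read-out: Percent of IL-6-only median luminescence | Benchmarks: IL-6-only wells as 100% reference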
Numbers without * were called inactive; . = no result shown. A selection: hits, their analogues and other compounds. The true share with any hit is near 3.5%.

SMILES | FXIa inh 1536 | thrombin 1536 | KLK5 inh | FXIIa inh | AHR act | STAT3 act
N#Cc1cc2ccccc2nc1SCC(=O)NC1CC1 | . | . | . | . | 64* | .
Cc1cc(C(=O)N/N=C/c2c3ccccc3cc3ccccc23)n[nH]1 | . | . | . | . | 98* | .
O=S1(=O)CCOCCCN1Cc1ccccc1Br | . | . | . | . | 1 | .
CC(C)CCOc1ccc(C(=O)CCNC(C)C(=O)O)cc1 (stereo unspecified) | -2 | -13 | -3 | -8 | . | 104
O=C(N/N=C/c1ccccn1)NC12CC3CC(CC(C3)C1)C2 | 2 | -3 | -1 | 2 | 4 | .
Oc1ccc(/C=N/NC(=S)Nc2cccnc2)cc1O | -7 | -15 | -91 | 0 | 79* | 94
Cc1ccc(C)c(-c2nc3cc(N)ccc3o2)c1 | 18 | -2 | -35 | 41* | -3 | 90
Cc1ccc(S(=O)(=O)N2CCC(C(=O)NNS(=O)(=O)c3ccc(Cl)cc3)CC2)cc1 | -9 | -4 | -1 | -12 | 0 | 108
Cc1ccc(NC(=O)CCC(=O)NNC(=O)COc2ccccc2)cc1C | 6 | -5 | -15 | 12 | 68* | 92
Cc1ccc(S(=O)(=O)N2CCCCC2CCNC(=O)C(=O)NCC2CCCO2)cc1 (stereo unspecified) | . | . | . | . | 0 | .
CCOC(=O)C(C(=O)OCC)N(C#N)c1nc(OC)nc(N(C)C)n1 | -1 | 1 | 4 | 16 | -2 | 98
Cn1c([N+](=O)[O-])cnc1N1CCN(c2nncs2)C1=O | 5 | -5 | 0 | 8 | 3 | .
COc1ccc(Nc2cc(C)nc(N3CCOCC3)n2)cc1 | -1 | -4 | -12 | 1 | 47 | 101
COc1ccc(C(=O)O)c(OC)n1 | 0 | -1 | -2 | 5 | 0 | .
COc1ccc(NC(=O)c2sc3nc(C)cc(C)c3c2N)cc1 | . | . | . | . | 0 | .
Cc1ccc(C(=O)CSc2nsc(C)c2C#N)cc1 | -9 | -12 | -27 | 15 | -5 | 107
CCC(=O)c1ccc(OCc2ccc(C(=O)OC)cc2)c(OC)c1 | 1 | 13 | 57* | 25 | 9 | 103
COc1ccccc1/C=C/C(=O)Nc1cccc(S(=O)(=O)N2CCOCC2)c1 | . | . | . | . | 14 | .
Cc1noc(C)c1CSc1nc2ccccc2c(=O)n1-c1ccc(F)cc1F | 26 | 0 | -3 | 43* | -1 | 101
Cc1cccc(-n2c(SCC(=O)NCC3CCCO3)nc3ccccc3c2=O)c1C (stereo unspecified) | . | . | . | . | 3 | .
NS(=O)(=O)c1ccc(CNC(=O)/C=C/c2cccc([N+](=O)[O-])c2)cc1 | 1 | -8 | 0 | 3 | 0 | .
O=C(N/N=C/c1ccccc1)c1ccc2c(c1)OCO2 | . | . | . | . | 70* | .
Cc1ccc(OCc2ccc(C(=O)NN)o2)cc1C | 3 | -2 | 1 | 7 | 63* | .
COc1ccccc1C(=O)Nc1cc(C)ccc1NC(=O)c1ccco1 | . | . | . | . | 65* | .
Cc1ccc(NC(=O)Nc2ccccc2CC[N+](=O)[O-])cc1 | -3 | -8 | -8 | -10 | 15 | 133*
SMILES | FXIa inh 1536 | thrombin 1536 | KLK5 inh | FXIIa inh | AHR act | STAT3 act
CCCCOc1ccc(-c2nnc(-c3ccncc3)o2)cc1 | -13 | -3 | 2 | -4 | 27 | 99
COc1ccc(CC(=O)Nc2cc(C)ccn2)cc1 | 10 | 30 | 82* | -1 | 5 | 103
O=C1c2ccc(-c3ccc4c(c3)C(=O)N(CCO)C4=O)cc2C(=O)N1CCO | 53* | 9 | 45* | 25 | 0 | .
CC1=C(C(=O)NCc2ccccn2)C2(CCC(C)CC2)OC1=O (stereo unspecified) | 6 | 12 | 115* | 26 | -2 | 96
C(=N\Nc1nc(-c2ccccc2)cs1)/c1cccs1 | 10 | 10 | 2 | 27 | 60* | 122
CC1=Nc2ccccc2/C1=C/c1sc(=N)n(-c2nccs2)c1O | 10 | 4 | -9 | 16 | 73* | 96
CCN(CC)c1ccc(/C=N/NC(=O)CN2CCCc3ccccc32)cc1 | 13 | -1 | -2 | 14 | 32 | 110
Cc1ccc(/C=N/NC(=O)CNC(=O)c2cccc([N+](=O)[O-])c2C)o1 | -2 | -5 | 3 | 6 | 6 | 100
Cc1ccc(S(=O)(=O)N2CCN(C(C(=O)Nc3ccc(F)cc3)c3ccccc3)CC2)cc1 (stereo unspecified) | 18 | 33 | 46* | 11 | -1 | 106
CCOCCCN(C(=O)CCC(=O)Nc1cc(C)on1)C(C(=O)NC(C)(C)C)c1ccccc1Cl (stereo unspecified) | . | . | . | . | -2 | .
CC1CCCC(C)N1C(=O)COC(=O)COc1ccc(C#N)cc1 (stereo unspecified) | . | . | . | . | -1 | .
